# Assay results: ChEMBL document CHEMBL4680083, “Identification of Tricyclic Agonists of Sphingosine-1-phosphate Receptor 1 (S1P) Employing Ligand-Based Drug Design” (J Med Chem, 2016)
# Assays:
# [1] = Selectivity index, ratio of EC50 for agonist activity at human S1P3 expressed in CHO cell membranes to EC50 for agonist activity at human S1P1 expressed in CHO cell membranes; format: cell-based
# [2] = molecular target: Sphingosine 1-phosphate receptor 3 (Homo sapiens, UniProt Q99500); test: Agonist activity at human S1P3 expressed in CHO cell membranes assessed as stimulation of [35S]-GTPgamma-S binding measured after 45 mins by liquid scintillation counting method; parameters: species or system Cell membrane
# Sequence of Sphingosine 1-phosphate receptor 3 (Q99500 whole entry): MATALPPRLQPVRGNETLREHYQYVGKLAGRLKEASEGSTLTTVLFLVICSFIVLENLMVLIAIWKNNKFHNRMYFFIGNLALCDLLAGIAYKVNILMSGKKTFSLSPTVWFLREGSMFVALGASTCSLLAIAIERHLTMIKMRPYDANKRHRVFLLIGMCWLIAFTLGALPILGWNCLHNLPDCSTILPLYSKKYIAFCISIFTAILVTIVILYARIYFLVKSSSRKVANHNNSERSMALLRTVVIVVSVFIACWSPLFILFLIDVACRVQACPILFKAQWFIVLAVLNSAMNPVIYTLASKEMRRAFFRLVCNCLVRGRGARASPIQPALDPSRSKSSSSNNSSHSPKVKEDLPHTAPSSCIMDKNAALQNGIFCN
# [3] = molecular target: Sphingosine 1-phosphate receptor 1 (Homo sapiens, UniProt P21453); test: Agonist activity at human S1P1 expressed in CHO cell membranes assessed as stimulation of [35S]-GTPgamma-S binding measured after 45 mins by liquid scintillation counting method; parameters: species or system Cell membrane
# Sequence of Sphingosine 1-phosphate receptor 1 (P21453 whole entry): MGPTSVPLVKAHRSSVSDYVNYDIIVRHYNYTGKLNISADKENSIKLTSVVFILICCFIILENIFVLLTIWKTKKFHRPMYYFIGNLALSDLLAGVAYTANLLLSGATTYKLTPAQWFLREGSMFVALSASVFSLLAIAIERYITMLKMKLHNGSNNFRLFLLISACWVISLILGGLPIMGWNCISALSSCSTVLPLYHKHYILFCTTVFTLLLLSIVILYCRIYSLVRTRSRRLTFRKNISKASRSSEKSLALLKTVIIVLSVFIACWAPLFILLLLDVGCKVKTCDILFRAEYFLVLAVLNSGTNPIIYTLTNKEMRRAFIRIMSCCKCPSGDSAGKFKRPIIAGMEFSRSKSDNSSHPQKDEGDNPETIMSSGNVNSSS
# In short: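 S1P1/CHO cell membranes at 3 μg protein/well with 3-fold compound dilutions. [35S]GTPγS 0.2 nM final, 45 min at room temperature. Filter-plate capture, water washes, scintillation counting. EC50 taken at 50% of each compound's own Ymax.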
# [4] = Plasma concentration in Lewis rat at 1 mg/kg, po measured at 24 hrs; format: ADME, organism-based; settings: for concentration at 24 h: Lewis, plasma; for Cp / concentration: in vivo, 1 mg/kg, 24 h; for Cp: BLD = below limit of detection
# In short: (§1)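 Lewis rats received a single oral 1.0 mg/kg dose as solution or suspension in PEG300. Blood was drawn retro-orbitally under isoflurane at 4 h and 24 h, within the blood lymphocyte reduction study. n = 3−4 per group, group mean reported.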
# [5] = Ratio of plasma concentration in Lewis rat at 1 mg/kg, po measured at 4 hrs to plasma concentration in Lewis rat at 1 mg/kg, po measured at 24 hrs; format: ADME, organism-based; settings: in vivo
# Rattus norvegicus [6] = test: Reduction in circulating lymphocytes count in Lewis rat blood at 1 mg/kg, po measured at 4 hrs by hematology analyzer based analysis; format: functional; parameters: scale not given: the % may be the effect or the level left
# In short: (§2)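 Lewis rats were given an oral dose as a solution or suspension in PEG300, with controls receiving vehicle only. Blood was taken by retro-orbital bleeding under isoflurane at 4 and 24 h. Lymphocytes were counted on a hematology analyzer. Reduction is relative to the vehicle group, averaged over the animals in each group (n = 3−4).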
# [7] = Plasma concentration in Lewis rat at 1 mg/kg, po measured at 4 hr; format: ADME, organism-based; settings: for concentration at 4 h: Lewis, plasma; in short: as §1
# Rattus norvegicus [8] = test: Reduction in circulating lymphocytes count in Lewis rat blood at 1 mg/kg, po measured at 24 hrs by hematology analyzer based analysis; format: functional; parameters: scale not given: the % may be the effect or the level left; in short: as §2
Structure (SMILES),Ratio EC50 [1],EC50 [2] [µM],EC50 [3] [µM],concentration at 24 h [4] [nM],Ratio [5],Activity (Rattus norvegicus [6]) [%],concentration at 4 h [7] [nM],Activity (Rattus norvegicus [8]) [%],also measured
CS(=O)(=O)CCNC(=O)C(O)c1ccc2c(c1)CCc1c-2noc1-c1noc(-c2ccccc2)c1C(F)(F)F (stereo in doubt; 78) [listing 1 of 2 here],3900,,,,,,,,
CC(C)Oc1ccc(-c2onc3c2CCc2cc(CN4CC(C(=O)O)C4)ccc2-3)c(C(F)(F)F)c1,460,11,0.024,,,,,,
CS(=O)(=O)CCNC(=O)C(O)c1ccc2c(c1)CCc1c-2noc1-c1noc(-c2ccccc2)c1C(F)(F)F (stereo in doubt; 77) [listing 1 of 2 here],90,,,,,,,,
CS(=O)(=O)CCNC(=O)C(O)c1ccc2c(c1)CCc1c-2noc1-c1noc(-c2ccccc2)c1C(F)(F)F (stereo in doubt; 77) [listing 2 of 2 here],,18,0.2,,,,,,
CN1Cc2c(noc2-c2onc(-c3ccccc3)c2C(F)(F)F)-c2ccc(CN3CC(C(=O)O)C3)cc21,> 39000,> 63,0.0016,,,,,,
O=C(O)C1CN(Cc2ccc3c(c2)CCc2nc(-c4onc(-c5ccccc5)c4C(F)(F)F)sc2-3)C1,5000,12,0.0024,84,3,80,230,85,
Cn1nc(-c2noc(-c3ccccc3)c2C(F)(F)F)c2c1-c1ccc(CN3CC(C(=O)O)C3)cc1CC2,> 3000,> 63,0.021,,,,,,
CC(C)Oc1ccc(-c2onc3c2CCc2cc(CN4CC(C(=O)O)C4)ccc2-3)cc1C(F)(F)F,17000,26,0.0015,5,6,57,28,21,
O=C(O)C1CN(Cc2ccc3c(c2)Cc2c-3noc2-c2noc(-c3ccccc3)c2C(F)(F)F)C1,4700,32,0.0068,,,14,21,3,Cp [4]: Bld
O=C(O)C[C@H]1CCCN(CC(O)c2ccc3c(c2)CCc2c-3noc2-c2noc(-c3ccccc3)c2C(F)(F)F)C1 (stereo in doubt; 73) [listing 1 of 2 here],1900,,,,,,,,
O=C(O)[C@H]1CCCN(CC(O)c2ccc3c(c2)CCc2c-3noc2-c2noc(-c3ccccc3)c2C(F)(F)F)C1 (stereo in doubt; 76) [listing 1 of 2 here],,16,0.026,,7,,,,"concentration [4]: 21 nM; Activity (Rattus norvegicus [6]; 1 mg/kg, 4 h): 28%; Activity (Rattus norvegicus [8]; 1 mg/kg, 24 h): 20%"
CC(C)Cc1onc(-c2onc3c2CCc2cc(CN4CC(C(=O)O)C4)ccc2-3)c1C(F)(F)F,> 2100,> 3.1,0.0015,61,9,86,520,80,
O=C(O)C1CN(Cc2cc3c(cc2F)-c2noc(-c4noc(-c5ccccc5)c4C(F)(F)F)c2CC3)C1,9400,15,0.0016,46,7,74,320,79,
O=C(O)C1CN(Cc2ccc3c(c2)CCCc2c(-c4noc(-c5ccccc5)c4C(F)(F)F)noc2-3)C1,390,12,0.031,,,,,,
O=C(O)C1CN(Cc2ccc(-c3noc(-c4onc(-c5ccccc5)c4C(F)(F)F)n3)cc2)C1,,,,700,3,78,2100,91,
CC(C)Cc1ccc(-c2onc3c2CCc2cc(CN4CC(C(=O)O)C4)ccc2-3)cc1C(F)(F)F,2200,2.8,0.0013,50,2,74,110,76,
O=C(O)C1CN(Cc2ccc3c(c2)CCc2c-3n[nH]c2-c2onc(-c3ccccc3)c2C(F)(F)F)C1,> 330,> 63,0.19,,,,,,
Cc1cc2c(cc1CN1CC(C(=O)O)C1)CCc1c-2noc1-c1noc(-c2ccccc2)c1C(F)(F)F,1400,1.2,0.00087,4,48,85,190,34,

Structure (SMILES),Ratio EC50 [1],EC50 [2] [µM],EC50 [3] [µM],concentration at 24 h [4] [nM],Ratio [5],Activity (Rattus norvegicus [6]) [%],concentration at 4 h [7] [nM],Activity (Rattus norvegicus [8]) [%],also measured
O=C(O)C1CN(Cc2ccc3c(c2)CCc2c-3noc2-c2cccc(C(F)(F)F)c2)C1,> 200,> 63,0.31,,,,,,
O=C(O)C1CN(Cc2ccc3c(c2)OCCc2c(-c4noc(-c5ccccc5)c4C(F)(F)F)noc2-3)C1,48,1.6,0.033,,,,,,
O=C(O)[C@H]1CCCN(CC(O)c2ccc3c(c2)CCc2c-3noc2-c2noc(-c3ccccc3)c2C(F)(F)F)C1 (stereo in doubt; 76) [listing 2 of 2 here],620,,,,,,,,
O=C(O)C1CN(Cc2ccc3c(c2)CCc2c-3noc2-c2ccc(C3CCCCC3)c(C(F)(F)F)c2)C1,2100,2.1,0.00098,17,4,35,68,32,
Cn1nc2c(c1-c1noc(-c3ccccc3)c1C(F)(F)F)CCc1cc(CN3CC(C(=O)O)C3)ccc1-2,> 170,> 63,0.38,,,,,,
O=C(O)[C@H]1CCCN(CC(O)c2ccc3c(c2)CCc2c-3noc2-c2noc(-c3ccccc3)c2C(F)(F)F)C1 (stereo in doubt; 75) [listing 1 of 2 here],62000,,,,,,,,
O=C(O)C[C@H]1CCCN(CC(O)c2ccc3c(c2)CCc2c-3noc2-c2noc(-c3ccccc3)c2C(F)(F)F)C1 (stereo in doubt; 74) [listing 1 of 2 here],5200,,,,,,,,
O=C(O)C1CN(Cc2ccc3c(c2)OCc2c-3noc2-c2onc(-c3ccccc3)c2C(F)(F)F)C1,> 120000,> 31,0.00025,56,6,82,330,89,
O=C(O)[C@H]1CCCN(CC(O)c2ccc3c(c2)CCc2c-3noc2-c2noc(-c3ccccc3)c2C(F)(F)F)C1 (stereo in doubt; 75) [listing 2 of 2 here],,13,0.00021,,3,,140,,"concentration [4]: 49 nM; Activity (Rattus norvegicus [6]; 1 mg/kg, 4 h): 76%; Activity (Rattus norvegicus [8]; 1 mg/kg, 24 h): 76%"
O=C(O)C1CN(Cc2ccc3c(c2)CCc2nc(-c4onc(-c5ccccc5)c4C(F)(F)F)oc2-3)C1,170,0.92,0.0055,11,10,62,110,2,
CS(=O)(=O)CCNC(=O)C(O)c1ccc2c(c1)CCc1c-2noc1-c1noc(-c2ccccc2)c1C(F)(F)F (stereo in doubt; 78) [listing 2 of 2 here],,6.2,0.0016,26,,50,190,43,
O=C(O)C1CN(Cc2ccc3c(c2)CCc2c-3noc2-c2noc(-c3ccccc3)c2C(F)(F)F)C1,4000,1.9,0.00048,43,4,83,160,87,
O=C(O)C[C@H]1CCCN(CC(O)c2ccc3c(c2)CCc2c-3noc2-c2noc(-c3ccccc3)c2C(F)(F)F)C1 (stereo in doubt; 74) [listing 2 of 2 here],,1.7,0.00033,,4,,,,"concentration [4]: 32 nM; concentration ([7]; in vivo, 1 mg/kg, 4 h): 93 nM; Activity (Rattus norvegicus [8]; 1 mg/kg, 24 h): 87%"
CC(C)Oc1ccc(-c2onc3c2CCc2cc(CN4CC(C(=O)O)C4)ccc2-3)cc1C#N,> 14000,> 63,0.0046,,,-5,,12,"Cp [4]: Bld; Cp ([7]; in vivo, 1 mg/kg, 4 h, BLD = below limit of detection): Bld"
O=C1NC(=O)C2(CN(Cc3ccc4c(c3)CCc3c-4noc3-c3noc(-c4ccccc4)c3C(F)(F)F)C2)N1,450,23,0.051,,,,,,
CCOc1ccc(-c2onc3c2CCc2cc(CN4CC(C(=O)O)C4)ccc2-3)cc1OCC,8800,14,0.0016,,,,,,
O=C(O)C[C@H]1CCCN(CC(O)c2ccc3c(c2)CCc2c-3noc2-c2noc(-c3ccccc3)c2C(F)(F)F)C1 (stereo in doubt; 73) [listing 2 of 2 here],,7.4,0.004,,1,70,,,"concentration [4]: 160 nM; concentration ([7]; in vivo, 1 mg/kg, 4 h): 190 nM; Activity (Rattus norvegicus [8]; 1 mg/kg, 24 h): 72%"
